{"source": "ChEMBL document CHEMBL1268890", "about": "“Binding of diarrheic shellfish poisoning toxins to okadaic acid binding proteins purified from the sponge Halichondria okadai” (Bioorg Med Chem, 2010)", "key": {"BL21-DE3": {"tested_on": "BL21-DE3", "experiment": "Displacement of [24-3H]OA from Halichondria okadai recombinant OABP 2.1 expressed in Escherichia coli BL21 (DE3) cells"}, "[1]": {"biological_target": "T1, Okadaic acid binding protein 2.3 (Halichondria okadai) (UniProt B0M1D1)", "T1 sequence (whole entry)": "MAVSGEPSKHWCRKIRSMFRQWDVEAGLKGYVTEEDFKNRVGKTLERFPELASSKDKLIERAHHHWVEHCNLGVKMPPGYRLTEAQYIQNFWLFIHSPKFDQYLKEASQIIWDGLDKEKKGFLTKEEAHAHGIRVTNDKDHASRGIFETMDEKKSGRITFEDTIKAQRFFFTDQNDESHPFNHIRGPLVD", "experiment": "Displacement of [24-3H]OA from Halichondria okadai recombinant OABP 2.3 expressed in Escherichia coli BL21 (DE3) cells"}, "P388 [2]": {"tested_on": "P388", "experiment": "Blockade of okadaic acid-induced cytotoxicity in mouse P388 cells after 2 days by WST-8 assay in presence of Halichondria okadai recombinant OABP 2.1", "format": "functional, cell-based", "details": "P388, 48 h", "in_short": "(§1)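 P388 cells kept in RPMI 1640 with FBS, penicillin and streptomycin. Cells exposed to 100 nM okadaic acid together with graded concentrations of recombinant OABP for 2 days. WST-8 then added for 4 h; relative viability read as absorbance at 450 nm; EC50 from dose-response.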"}, "P388 [3]": {"tested_on": "P388", "experiment": "Blockade of okadaic acid-induced cytotoxicity in mouse P388 cells after 2 days by WST-8 assay in presence of Halichondria okadai recombinant OABP 2.3", "format": "functional, cell-based", "details": "P388, 48 h", "in_short": "as §1"}, "P388 [4]": {"tested_on": "P388", "experiment": "Blockade of mitomycin-induced cytotoxicity in mouse P388 cells after 2 days by WST-8 assay in presence of Halichondria okadai recombinant OABP 2.1", "format": "functional, cell-based"}}, "note": "Active and inactive are the calls of the source. The calls are words filed in the database; no cut-off is given here."}
{"smiles": "C=C1[C@@H](O)[C@@H]2O[C@]3(CC[C@H](/C=C/[C@@H](C)[C@@H]4CC(C)=C[C@@]5(O[C@H](C[C@@](C)(O)C(=O)O)CC[C@H]5O)O4)O3)CC[C@H]2O[C@@H]1[C@@H](O)C[C@H](C)[C@H]1O[C@@]2(CCCCO2)CC[C@H]1C", "note": "[OKADAIC ACID]", "values": [{"measurement": "Activity", "setting": "BL21-DE3", "value": "Dose-dependent effect"}, {"measurement": "Activity", "setting": "[1]", "value": "Dose-dependent effect"}, {"measurement": "EC50", "setting": "P388 [2]", "value": 92, "unit": "nM"}, {"measurement": "EC50", "setting": "P388 [3]", "value": 87, "unit": "nM"}, {"measurement": "Activity", "setting": "P388 [4]", "value": "inactive"}]}
{"smiles": "C=C1[C@@H](O)[C@@H]2O[C@]3(CC[C@H](/C=C/[C@@H](C)[C@@H]4CC(C)=C[C@@]5(O[C@H](C[C@@](C)(O)C(=O)O)CC[C@H]5O)O4)O3)CC[C@H]2O[C@@H]1[C@@H](O)C[C@H](C)[C@H]1O[C@@]2(CC[C@H]1C)OCCC[C@H]2C", "values": [{"measurement": "Activity", "setting": "BL21-DE3", "value": "Dose-dependent effect"}, {"measurement": "Activity", "setting": "[1]", "value": "Dose-dependent effect"}]}
